Source: PubChem (Sanford-Burnham Center for Chemical Genomics)
STEP block: inhibitors of human striatal-enriched phosphatase STEP. inhibition, % at 20 µM. P54829. recombinant STEP, OMFP fluorogenic substrate, fluorescence. AID 588621. actives 0.25% (n = 360,000);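 active = inhibition at 20 µM, scaled per plate between control wells, above about 37%, limit read from the data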;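 also: 0% = DMSO with enzyme and substrate and 100% = substrate only without enzyme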
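Material: STEP (striatal-enriched tyrosine phosphatase) enzyme, cell-free; Compound dosing: 20 µM single dose in 1% DMSO; Technique: fluorescence read at 480 nm ex / 540 nm em; Times: reaction 20 min, ambient temperature; Medium: 50 mM Bis-Tris pH 6.0 with 2.5 mM DTT and 0.005% Tween 20; Also added: OMFP at 25 µM.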
Rpn11 inh: blocks the human proteasome subunit Rpn11; O00487; human 26S proteasome, Ub4-pepOG fluorescence polarization; 20S core pre-blocked with epoxomicin; inhibition, % at 20 µM; actives 0.59% (n = 360,000);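 active = inhibition at 20 µM, scaled to each plate's controls, above about 33%, limit read from the data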
SUMO1 PPI mod: SUMO1-SIM interaction modulation | P63165 | SUMO1 binding to a labelled peptide, TR-FRET, 1 h | inhibition, % at 20 µM | actives 0.33% (n = 360,000) | AID 602429; in the data active = inhibition above about 37%
Scp1 inh: blocks human Scp-1 phosphatase activity; actives 0.88% (n = 340,000); AID 493091; inhibition, % at 20 µM; Recombinant Scp1, phosphopeptide, malachite green phosphate absorbance;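 active = inhibition above about 50% at 20 µM, limit read from the data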;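 also: plate controls were DMSO wells with enzyme for no effect and wells lacking enzyme for full effect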
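Incubation: 45 min enzyme reaction at room temperature / System: truncated SCP-1 phosphatase (76-261aa) / Reagent: Phospho 17-mer peptide substrate / Buffer or medium: Acidic Tris acetate buffer with magnesium and detergent / Signal: absorbance at 630 nm / Doses: one concentration, 20 µM, with 1.0% DMSO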
DNMT1 inh: inhibitors of human DNMT1. actives 0.83% (n = 360,000). inhibition (reported as % activation of signal), % at 10 µM. P26358. DNMT1 molecular beacon, Hinp1I cleavage, fluorescence; in the data active = inhibition above about 50%
Target sequence (P26358 504-1616 limits assumed): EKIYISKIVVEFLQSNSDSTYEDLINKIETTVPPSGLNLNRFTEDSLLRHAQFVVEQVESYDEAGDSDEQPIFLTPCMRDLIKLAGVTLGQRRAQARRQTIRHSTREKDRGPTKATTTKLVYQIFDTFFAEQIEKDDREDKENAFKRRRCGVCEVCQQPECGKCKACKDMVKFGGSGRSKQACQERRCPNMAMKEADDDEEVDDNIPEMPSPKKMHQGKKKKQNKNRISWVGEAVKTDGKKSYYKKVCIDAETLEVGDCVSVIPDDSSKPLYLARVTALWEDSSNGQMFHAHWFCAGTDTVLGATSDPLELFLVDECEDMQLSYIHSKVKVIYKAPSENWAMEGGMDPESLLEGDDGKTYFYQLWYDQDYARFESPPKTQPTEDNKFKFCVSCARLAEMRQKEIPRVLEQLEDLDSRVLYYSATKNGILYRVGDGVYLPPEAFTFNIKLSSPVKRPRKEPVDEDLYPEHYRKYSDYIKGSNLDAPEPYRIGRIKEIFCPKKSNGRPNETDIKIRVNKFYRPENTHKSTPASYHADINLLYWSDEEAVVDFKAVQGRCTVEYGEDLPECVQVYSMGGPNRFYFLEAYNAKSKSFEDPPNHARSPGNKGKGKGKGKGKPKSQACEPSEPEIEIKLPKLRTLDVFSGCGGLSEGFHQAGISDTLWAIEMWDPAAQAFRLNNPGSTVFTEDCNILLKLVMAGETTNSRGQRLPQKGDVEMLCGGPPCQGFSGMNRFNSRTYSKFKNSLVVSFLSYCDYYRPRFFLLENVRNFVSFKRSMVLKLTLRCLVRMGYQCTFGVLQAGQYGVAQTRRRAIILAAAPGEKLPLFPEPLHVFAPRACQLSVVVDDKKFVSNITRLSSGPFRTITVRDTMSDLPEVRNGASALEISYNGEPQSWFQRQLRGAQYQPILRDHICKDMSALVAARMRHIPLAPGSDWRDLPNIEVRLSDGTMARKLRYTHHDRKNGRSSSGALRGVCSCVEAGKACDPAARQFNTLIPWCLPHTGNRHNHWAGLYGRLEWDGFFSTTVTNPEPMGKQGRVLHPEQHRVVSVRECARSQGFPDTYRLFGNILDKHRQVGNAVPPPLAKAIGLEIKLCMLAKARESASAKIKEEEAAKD
LMPTP block: blocks human LMPTP phosphatase; P24666; recombinant LMPTP-A, OMFP fluorogenic substrate, fluorescence intensity; inhibition, % at 20 µM; actives 0.22% (n = 360,000); AID 651560;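 active = compounds that cut the enzyme signal by at least half of the control window in the single-dose screen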;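 also: plate controls were DMSO wells with enzyme plus substrate for no effect and substrate without enzyme for full effect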
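Assay system: LMPTP-A phosphatase enzyme | Input: 0.625 nM enzyme | Also added: Fluorogenic phosphatase substrate OMFP at 400 µM final | Compound dosing: One test concentration per compound, 20 µM, with 3% DMSO overall | Schedule: 50 min enzyme reaction at room temperature, protected from light | Signal: Fluorescence intensity | Benchmarks: no-enzyme and uninhibited controls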
Rpn11 inh conf: Rpn11 inhibition confirmation, single concentration; shares compounds with Rpn11 inh; purified human 26S proteasome, Ub4-pepOG fluorescence polarization; proteasome pretreated with epoxomicin; inhibition, % at 20 µM; actives 29% (n = 1,900)
MMP-2 inh: counter-screen for RPN11 inhibitors: inhibition of human MMP-2; shares compounds with Rpn11 inh; recombinant MMP-2, FRET peptide cleavage fluorescence; inhibition, % at 20 µM; actives 4% (n = 1,900); AID 602330;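 also: human MMP-2 activated beforehand with APMA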
Thrombin inh: counter-screen for RPN11 inhibitors: inhibition of bovine thrombin; actives 13% (n = 1,900); shares compounds with Rpn11 inh; inhibition, % at 20 µM; bovine thrombin cleavage of Ub4-pepOG, fluorescence polarization; AID 602333;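 active = mean inhibition at least 40% at 20 µM, or signal 3 deviations below plate average, so some actives read negative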;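 also: plate controls were thrombin with DMSO for no effect and buffer wells lacking thrombin for full effect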
An asterisk follows results filed as active; . = no result given. Shown are actives, neighbours in structure and some others; about 2.3% of the full set was active somewhere. Rule as the data show it, unless noted: active = inhibition above about 40%; inactive = the rest.

SMILES	STEP block	Rpn11 inh	SUMO1 PPI mod	Scp1 inh	DNMT1 inh	LMPTP block	Rpn11 inh conf	MMP-2 inh	Thrombin inh
CC(C)N1CCc2c(sc(NC(=O)c3cc4cc([N+](=O)[O-])ccc4s3)c2C(N)=O)C1	1	66*	2	-1	-13	42	22	15	-11
CCc1c(O)nc(SCC(=O)Nc2ccc(C)cc2)n(C2CCCCC2)c1=O	0	85*	3	-15	5	0	42*	1	28
COC(=O)c1c(SCC(=O)NC2CCCCC2)[nH]c2ccccc2c1=O	-2	91*	20	22	40	-1	9	-35	6
c1ccc(-c2nn3c(-c4ccco4)nnc3s2)nc1	6	-4	17	4	0	1	.	.	.
COc1cc(OC)c(OC)cc1/C=C/c1cc(C(F)(F)F)[nH]c(=O)n1	0	65*	-5	-4	-1	6	22	-14	3
Cc1ccc2nc(NCCCO)[nH]c2c1	-3	41*	4	-2	-2	0	-11	-35	-19
COc1cc(/C=C2/SC(=S)N(CC(=O)O)C2=O)ccc1OC(=O)c1ccco1	1	45*	-11	21	-2	-1	19	-8	15
CN(C)c1ccc(/C=C(/NC(=O)c2ccccc2)C(=O)N2CCCC2)cc1	-2	64*	-7	-5	0	3	0	29	-4
O=C(NCCN1CCCCCC1)c1ccc(CS(=O)(=O)c2ccc(Br)cc2)o1	-1	53*	-27	-8	27	22	32	14	13
COc1ccc(NC(=O)Nc2c(SC)nsc2SC)cc1	1	2	1	-3	0	0	.	.	.
Cc1ccc(N=C2NC(=O)/C(=C/c3cccs3)S2)cc1C	1	99*	-12	-27	3	2	64*	3	0
CCC(C)(C(=O)Nc1ccc2c(c1)OCCO2)N(C(C)=O)c1ccc(C(N)=O)cc1 (centres undefined)	0	51*	-3	-2	0	2	0	-28	2
CCCCNC(=O)C1(C)CCCCN1C(=O)c1ccc2sccc2c1 (centres undefined)	-3	-8	0	.	-2	0	.	.	.
COCCOC(=O)C1=C(C)NC(=O)NC1c1c(OC)ncnc1OC (centres undefined)	-2	164*	1	-2	-3	-1	-11	-6	-10
Cc1ccc(S(=O)(=O)Nc2ccc3cc([N+](=O)[O-])ccc3c2[N+](=O)[O-])cc1	-3	14	1	-19	1	0	.	.	.
O=C(COC(=O)Cc1c[nH]c2ccccc12)Nc1cc(S(=O)(=O)N2CCOCC2)ccc1Cl	2	1	3	-9	-3	2	.	.	.
Cc1cc(/C=C2\C(=N)N3C(SCc4ccccc4)=NSC3=NC2=O)c(C)n1Cc1ccccc1	3	44*	-22	-4	14	2	-1	-28	-36
O=C(O)CSc1ncnc2nc[nH]c12	0	168*	1	-14	-1	-1	5	-26	-1
O=C(CCOc1ccccc1)NCC(c1ccco1)N1CCCCC1 (centres undefined)	-4	83*	1	-7	0	-1	-9	-55	-4
CCOC(=O)[C@]12CCC=C1N(Cc1cccc3ccccc13)C(=O)[C@H](CC(=O)NCCCOC)C2	.	.	1	.	.	0	.	.	.
O=C(NN1C(=O)/C(=C/c2cccs2)SC1=S)c1cccnc1	3	42*	-7	-5	-2	2	2	-9	-8
CCOc1cc2[nH]c(=O)n(CCCCC(=O)NC3CCCCCC3)c(=O)c2cc1OCC	-2	-1	0	0	6	-3	.	.	.
CC(=O)c1cc2c(cc1NC(=O)CN(C)S(=O)(=O)c1cccs1)OCO2	-4	1	-15	-6	-6	2	.	.	.
Nc1nnc(SCc2nc3scc(-c4ccccc4)c3c(=O)[nH]2)s1	0	70*	2	-9	0	0	70*	0	60*
CN(CCNC(=O)c1cc2c(=O)n(C)c3ccccc3c2n1C)Cc1ccccc1	0	13	5	-16	1	0	.	.	.
SMILES	STEP block	Rpn11 inh	SUMO1 PPI mod	Scp1 inh	DNMT1 inh	LMPTP block	Rpn11 inh conf	MMP-2 inh	Thrombin inh
O=C(COC(=O)c1ccc([N+](=O)[O-])cc1)Nc1ccccc1C(=O)NC1CC1	-1	2	-18	-10	19	-2	.	.	.
CC(C)C(=O)Nc1ccc(NC(=O)c2cc3ccccc3o2)cc1	3	177*	4	-5	0	-1	-3	-19	-1
COc1ccc(O)c(C(=O)c2cnn(-c3ccccc3)c2)c1	3	4	-5	-5	-1	1	.	.	.
C=CCN=C1S/C(=C\c2ccc(N(C)C)cc2)C(=O)N1CC=C	3	92*	-17	-8	2	3	19	-11	21
O=C(CCCSc1nc(-c2ccco2)cc(C(F)(F)F)n1)NCc1cccs1	4	33*	-5	-13	-4	5	11	-6	6
CCOC(=O)CN1C(=O)N[C@@H](c2cccs2)C(C(C)=O)=C1C	-3	3	1	-9	1	0	.	.	.
Cc1cc(Nc2ccc([N+](=O)[O-])cc2)c2ccccc2n1	-2	15	-23	-7	-9	46	.	.	.
CCc1ccc(/C=C2\SC(=S)N(CCC(=O)N3CCN(C)CC3)C2=O)cc1	-1	51*	-23	1	-1	-4	70*	-53	54*
COc1ccc(N(CC(=O)NCc2ccccc2OC)S(=O)(=O)c2ccccc2[N+](=O)[O-])c(OC)c1	1	-2	-6	-11	-3	-1	.	.	.
Cc1ccc(N(Cc2ccccc2)C(=O)c2cc(S(=O)(=O)N3CCOCC3)ccc2F)cc1	2	46*	-1	-13	1	1	9	-19	-1
